The target of experiment [1] is DNA ligase 1 (Homo sapiens) (UniProt P18858). Kind of experiment: Inhibition of human Lig1 at 10 uM using double strand nicked DNA as substrate after 30 mins in presence of ATP by acrylamide-based fluorescence-assay. The method, boiled down: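 Cy3-labelled nicked duplex (52-mer annealed to 25- and 27-mers; 1 pmol) with purified hLigI (0.2 pmol) in 50 mM Tris-Cl pH 7.5, 10 mM MgCl2, 0.25 mg/mL BSA, 100 mM NaCl, 500 µM ATP. Compound at 10 μM; 30 min at 37 °C. Stopped with formamide/EDTA; ligated and unligated strands separated on 7 M urea/12% denaturing gel. Triplicate.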
DNA ligase 1 (Homo sapiens), sequence (P18858 whole entry): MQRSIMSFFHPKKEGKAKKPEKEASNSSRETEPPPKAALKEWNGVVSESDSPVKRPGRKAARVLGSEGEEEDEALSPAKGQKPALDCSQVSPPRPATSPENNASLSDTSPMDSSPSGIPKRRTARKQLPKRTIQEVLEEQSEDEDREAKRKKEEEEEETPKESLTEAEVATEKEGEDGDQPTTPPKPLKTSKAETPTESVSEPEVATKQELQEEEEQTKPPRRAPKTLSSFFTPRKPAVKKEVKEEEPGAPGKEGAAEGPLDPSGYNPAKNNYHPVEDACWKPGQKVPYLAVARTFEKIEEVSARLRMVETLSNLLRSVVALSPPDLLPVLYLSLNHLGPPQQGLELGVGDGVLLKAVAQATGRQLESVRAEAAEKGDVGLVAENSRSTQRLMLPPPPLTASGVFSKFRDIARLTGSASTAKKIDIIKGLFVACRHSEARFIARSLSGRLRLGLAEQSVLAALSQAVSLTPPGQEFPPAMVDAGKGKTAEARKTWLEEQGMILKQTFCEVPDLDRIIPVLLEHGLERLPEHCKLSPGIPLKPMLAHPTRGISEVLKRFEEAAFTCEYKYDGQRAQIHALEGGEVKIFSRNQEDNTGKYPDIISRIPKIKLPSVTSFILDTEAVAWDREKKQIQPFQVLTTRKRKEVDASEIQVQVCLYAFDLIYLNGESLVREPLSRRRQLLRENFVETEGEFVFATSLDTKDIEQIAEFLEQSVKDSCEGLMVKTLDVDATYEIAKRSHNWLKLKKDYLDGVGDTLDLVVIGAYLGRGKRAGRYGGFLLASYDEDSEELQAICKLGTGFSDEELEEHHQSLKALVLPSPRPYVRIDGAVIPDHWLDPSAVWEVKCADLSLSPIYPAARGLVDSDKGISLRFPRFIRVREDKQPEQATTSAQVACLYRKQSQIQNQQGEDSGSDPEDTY

Another experiment relates to HepG2. Kind of experiment: Antiproliferative activity against human HepG2 cells at 10 uM after 48 hrs by MTT assay. The class given is functional, cell-based. The method, boiled down:
(§1)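 Cells seeded and allowed to adhere overnight, then given compound from 10 mM DMSO stock; DMSO alone as vehicle control. Grown 48 h, MTT (5 mg/ml) added for 3 h, formazan dissolved in DMSO, absorbance read at 590 nm. % inhibition = (A control − A treated)/A control × 100; three independent biological replicates. Single-point screen at 10 μM; IC50 from three independent experiments.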

The next experiment relates to DLD-1. The experiment is described as follows: Antiproliferative activity against human DLD1 cells at 10 uM after 48 hrs by MTT assay. It counts as functional, cell-based. The method, boiled down: as §1
The test system of another experiment is HeLa. Kind of experiment: Antiproliferative activity against human HeLa cells at 10 uM after 48 hrs by MTT assay. The class given is functional, cell-based. The method, boiled down:
as §1

The next experiment has as its system 4T1 (Mus musculus). Kind of experiment: Antiproliferative activity against mouse 4T1 cells at 10 uM after 48 hrs by MTT assay.
The next experiment deals with MDA-MB-231. The experiment is described as follows: Antiproliferative activity against human MDA-MB-231 cells at 10 uM after 48 hrs by MTT assay. The class given is functional, cell-based. The method, boiled down: as §1
A further experiment deals with DNA. Kind of experiment: Binding affinity to Escherichia coli pUC18 DNA assessed as protection against DNase1-mediated cleavage at 500 uM preincubated for 30 mins followed by DNase1 addition measured after 5 mins by 1% agarose gel based UV-transilluminator analysis. It counts as nucleic-acid assay. The method, boiled down: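 Linearized pUC18 plasmid DNA (100 ng) incubated with compound (250, 500, 700 μM) or controls (doxorubicin 100 μM; DAPI, methyl green, ampicillin 500 μM) for 30 min at 37 °C in ligation-like buffer. DNase I 0.0025 U added for 5 min at 37 °C, stopped with urea/EDTA buffer, resolved on 1% agarose and imaged under UV.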

This is an account of results in ChEMBL document CHEMBL4138186, “Synthesis and bio-evaluation of indole-chalcone based benzopyrans as promising antiligase and antiproliferative agents” (Eur J Med Chem, 2018).

The source made the active and inactive calls. The rule behind the calls is not given here. A value given as a limit tells only on which side of the number the result lay.

For `CCC(C)c1cc(/C=C/C(=O)c2cc(OC)c(OC)c(OC)c2)cc2c1OC(N)=C(C#N)C2c1c(C)[nH]c2ccccc12` (stereo not drawn), the inhibition in experiment [1] was less than 20%.

Turning to `COc1ccc2[nH]c(C)c(C3C(C#N)=C(N)Oc4c3cc(/C=C/C(=O)c3ccc(C)cc3)cc4C(C)(C)C)c2c1` (stereo not drawn), in experiment [1], the inhibition was more than 45%.

Regarding `COc1ccc(C(=O)/C=C/c2cc3c(c(C(C)(C)C)c2)OC(N)=C(C#N)C3c2c(C)[nH]c3ccc(Cl)cc23)cc1` (stereo not drawn), the inhibition in experiment [1] was more than 50%.

For `Cc1[nH]c2ccccc2c1C1C(C#N)=C(N)Oc2c1cc(/C=C/C(=O)c1ccc(Cl)cc1)cc2C(C)(C)C` (stereo not drawn), the inhibition in experiment [1] was more than 50%.

As for `Cc1cc(/C=C/C(=O)c2cccs2)cc2c1OC(N)=C(C#N)C2c1c(C)[nH]c2ccccc12` (stereo not drawn), the outcome in the experiment on HepG2, in the experiment with DLD-1, in the experiment on HeLa, in the experiment on 4T1 (Mus musculus) and in the experiment on MDA-MB-231 was Active. In addition, the inhibition in experiment [1] was more than 45%.

For the compound `Cc1ccc(C(=O)/C=C/c2cc3c(c(C(C)(C)C)c2)OC(N)=C(C#N)C3c2c(C)[nH]c3ccc(Cl)cc23)cc1` (stereo not drawn), the inhibition in experiment [1] is more than 50%.

`COc1ccc(C(=O)/C=C/c2cc3c(c(C(C)(C)C)c2)OC(N)=C(C#N)C3c2c(C)[nH]c3ccccc23)cc1` (stereo not drawn): in experiment [1], the inhibition is less than 20%.

Regarding `COc1cc(C(=O)/C=C/c2cc3c(c(C(C)(C)C)c2)OC(N)=C(C#N)C3c2c(C)[nH]c3ccccc23)cc(OC)c1OC` (stereo not drawn), the inhibition in experiment [1] is less than 20%.

On to `COc1ccc2[nH]c(C)c(C3C(C#N)=C(N)Oc4c(C(C)C)cc(/C=C/C(=O)c5cccs5)cc43)c2c1` (stereo not drawn), for which the result in the experiment with HepG2, in the experiment on DLD-1, in the experiment with HeLa, in the experiment with 4T1 (Mus musculus) and in the experiment with MDA-MB-231 was Active. In addition, in experiment [1], the inhibition is less than 20%.

For the compound `Cc1[nH]c2ccccc2c1C1C(C#N)=C(N)Oc2c(C(C)C)cc(/C=C/C(=O)c3cccs3)cc21` (stereo not drawn), the result in the experiment on HepG2, in the experiment on DLD-1, in the experiment with HeLa, with 4T1 (Mus musculus) and with MDA-MB-231 was Active. In experiment [1], the inhibition is less than 20%.

Turning to `COc1ccc2[nH]c(C)c(C3C(C#N)=C(N)Oc4c3cc(/C=C/C(=O)c3cccs3)cc4C(C)(C)C)c2c1` (stereo not drawn), the result with HepG2, in the experiment on DLD-1, in the experiment on HeLa, in the experiment on 4T1 (Mus musculus) and in the experiment on MDA-MB-231 was Active. In addition, the inhibition in experiment [1] is less than 20%.

`CC1(C)S[C@@H]2[C@H](NC(=O)[C@H](N)c3ccccc3)C(=O)N2[C@H]1C(=O)O`: the outcome with DNA was inactive.

`Cc1ccc(C(=O)/C=C/c2cc3c(c(C(C)(C)C)c2)OC(N)=C(C#N)C3c2c(C)[nH]c3ccccc23)cc1` (stereo not drawn): in experiment [1], the inhibition was less than 20%.
